Test [1] deals with HCT-116. In words: Effect on Ac-tubulin level in human HCT-116 cells at 0.33 to 0.11 uM incubated for 6 hrs by Western blot analysis. In kind it is functional, cell-based. The following applies: dose 0.33-0.11 µM. In short, it runs like this: (§1)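 Cells were exposed to the compound for 6 h. Acetylated tubulin was detected by Western blot, with GAPDH as the loading control.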
In general terms: In western blotting, separated proteins are transferred to a membrane and probed.

In test [2] the test system is Jurkat. In words: Effect on Ac-tubulin level in human Jurkat cells at 0.33 to 0.11 uM incubated for 6 hrs by Western blot analysis. The format is functional, cell-based. Conditions: dose 0.33-0.11 µM. The essentials: as §1
For test [3], the system named is THP-1. In words: Upregulation of Ac-HH3 level in human THP-1 cells at 1.1 to 3.3 uM measured after 24 hrs by Western blot analysis. Conditions: dose 1.1-3.3 µM. The format is functional, cell-based. In short, it runs like this:
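THP-1 cells were exposed to the compound at the indicated concentrations for 24 h, then immunoblotted for Ac-HH3, Ac-SMC3, Ac-tubulin and HDAC8 with GAPDH as loading control. Band intensities were quantified and normalized to the DMSO-treated group. Data are mean ± SEM of two independent experiments, analysed by one-way ANOVA against DMSO.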

Test [4] concerns Jurkat. Nature of the test: Upregulation of Ac-HH3 level in human Jurkat cells incubated for 6 hrs by Western blot analysis. In kind it is functional, cell-based. The essentials:
(§2)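 Jurkat cells exposed to the indicated compound concentrations for 6 h. Ac-SMC3 and Ac-HH3 were detected by Western blot with GAPDH as loading control. Bands were quantified by densitometry and normalized to the DMSO-treated group. Data are mean ± SEM of two independent experiments, compared with DMSO by one-way ANOVA.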

Test [5] has as its system HCT-116. Nature of the test: Upregulation of Ac-HH3 level in human HCT-116 cells incubated for 6 hrs by Western blot analysis. The format is functional, cell-based. The following applies: dose 0.004-3.3 µM. In short, it runs like this:
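HCT116 cells were incubated with graded concentrations for 6 h. Ac-HH3 was detected by Western blot with GAPDH as the loading control, then quantified by densitometry and normalized to DMSO-treated cells. Data are mean ± SEM of two independent experiments, compared against DMSO by one-way ANOVA.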

The test system of test [6] is Jurkat. In words: Upregulation of Ac-SMC3 level in human Jurkat cells at 1 uM measured after 6 hrs by Western blot analysis. In kind it is functional, cell-based. In short, it runs like this:
as §2

Test [7] relates to Jurkat. Nature of the test: Upregulation of Ac-HH3 level in human Jurkat cells at 1 uM measured after 6 hrs by Western blot analysis. In kind it is functional, cell-based. In short, it runs like this:
as §2

For test [8], the system named is Jurkat. In words: Upregulation of Ac-tubulin level in human Jurkat cells at 1 uM measured after 6 hrs by Western blot analysis. In kind it is functional, cell-based. In short, it runs like this:
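Jurkat cells were treated for 6 h at the indicated concentrations. Acetylated tubulin was probed by Western blot, with GAPDH as loading control.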

For test [9], the system named is Jurkat. Nature of the test: Induction of apoptosis in human Jurkat cells assessed as increase in caspase 3/7 activity at 5 uM incubated for 48 hrs. The format is functional, cell-based.
Test [10] relates to Jurkat. Nature of the test: Upregulation of AcHH4 level on human Jurkat cells at 1 to 10 uM measured after 48 hrs by Western blot analysis. The format is functional, cell-based. The following applies: dose 1-10 µM.
Test [11] relates to HCT-116. In words: Induction of apoptosis in human HCT-116 cells assessed as increase in caspase 3/7 activity at 5 uM incubated for 48 hrs. In kind it is functional, cell-based.
Test [12] deals with Jurkat. Nature of the test: Upregulation of Ac-HH3 level in human Jurkat cells at 0.004 to 0.33 uM incubated for 6 hrs by Western blot analysis. The format is functional, cell-based. The following applies: dose 0.004-0.33 µM. In short, it runs like this:
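Jurkat cells were exposed to the compound for 6 h. Ac-SMC3, Ac-HH3, Ac-tubulin and HDAC8 were probed by Western blot with GAPDH as loading control. Ac-HH3 bands were quantified by densitometry and normalized to the DMSO-treated group. Values are mean ± SEM of two independent experiments, compared with DMSO by one-way ANOVA.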

For test [13], the system named is Jurkat. In words: Upregulation of AcHH3 level on human Jurkat cells at 1 to 10 uM measured after 48 hrs by Western blot analysis. The format is functional, cell-based. The following applies: dose 1-10 µM.
For test [14], the system named is HCT-116. In words: Induction of apoptosis in human HCT-116 cells assessed as early apoptotic cells at 10 uM measured after 48 hrs in presence of tert-butyl 2-(4-(4-((2,6-dioxopiperidin-3-yl)amino)phenyl)piperidin-1-yl)acetate by AnnexinV/FITC and PI staining based flow cytometry analysis (reference value: 5.39%). In kind it is functional. In general terms: Flow cytometry measures light scatter and fluorescence of single cells or particles in a stream.

Test [15] concerns Jurkat. Nature of the test: Upregulation of Ac-SMC3 level in human Jurkat cells at high concentration incubated for 6 hrs by Western blot analysis. In kind it is functional, cell-based. The essentials: as §2
In test [16] the test system is HCT-116. Nature of the test: Induction of apoptosis in human HCT-116 cells assessed as necrotic cells at 10 uM measured after 48 hrs in presence of tert-butyl 2-(4-(4-((2,6-dioxopiperidin-3-yl)amino)phenyl)piperidin-1-yl)acetate by AnnexinV/FITC and PI staining based flow cytometry analysis (reference value: […]). The format is functional.
Test [17] has as its system Jurkat. Nature of the test: Effect on AcHH4 level on human Jurkat cells at 10 uM measured after 48 hrs by Western blot analysis. The format is functional, cell-based.
For test [18], the system named is HCT-116. In words: Induction of apoptosis in human HCT-116 cells assessed as increase in caspase 3/7 activity at 5 uM incubated for 48 hrs in presence of tert-butyl 2-(4-(4-((2,6-dioxopiperidin-3-yl)amino)phenyl)piperidin-1-yl)acetate. The format is functional, cell-based.
Test [19] has as its system HCT-116. Nature of the test: Induction of apoptosis in human HCT-116 cells assessed as viable cells at 10 uM measured after 48 hrs in presence of tert-butyl 2-(4-(4-((2,6-dioxopiperidin-3-yl)amino)phenyl)piperidin-1-yl)acetate by AnnexinV/FITC and PI staining based flow cytometry analysis (reference value: 91.3%). In kind it is functional. The following applies: read-out: Activity.

The subject of test [20] is Jurkat. In words: Effect on AcHH3 level on human Jurkat cells at 10 uM measured after 48 hrs by Western blot analysis. In kind it is functional, cell-based.
The target in test [21] is Protein cereblon/Histone deacetylase 8 (Homo sapiens) (UniProt Q9BY41+Q96SW2). In words: PROTAC activity at CRBN/HDAC8 in human Jurkat cells assessed as induction of HDAC8 degradation at 10 uM measured after 48 hrs by Western blot analysis. The format is cell-based.
The test system of test [22] is Jurkat. Nature of the test: Induction of apoptosis in human Jurkat cells assessed as increase in caspase 3/7 activity at 5 uM incubated for 48 hrs in presence of tert-butyl 2-(4-(4-((2,6-dioxopiperidin-3-yl)amino)phenyl)piperidin-1-yl)acetate. In kind it is functional, cell-based.
In test [23] the test system is HCT-116. In words: Induction of apoptosis in human HCT-116 cells assessed as late apoptotic cells at 10 uM measured after 48 hrs in presence of tert-butyl 2-(4-(4-((2,6-dioxopiperidin-3-yl)amino)phenyl)piperidin-1-yl)acetate by AnnexinV/FITC and PI staining based flow cytometry analysis (reference value: 1.96%). The format is functional.
The test system of test [24] is Jurkat. Nature of the test: Upregulation of Ac-HH3 level in human Jurkat cells at high concentration incubated for 6 hrs by Western blot analysis. In kind it is functional, cell-based. In short, it runs like this: as §2
Test [25] has as its system Jurkat. In words: Upregulation of Ac-HH4 level in human Jurkat cells at 0.4 to […] uM incubated for 24 hrs by Western blot analysis. In kind it is functional, cell-based. Conditions: dose 0.4-33.3 µM.
Test [26] concerns Jurkat. Nature of the test: Upregulation of Ac-HH3 level in human Jurkat cells at 0.4 to […] uM incubated for 24 hrs by Western blot analysis. In kind it is functional, cell-based. The following applies: dose 0.4-33.3 µM.
Test [27] relates to THP-1. In words: cells. Conditions: Homo sapiens, THP-1, 72 h.
The subject of test [28] is HCT-116. Nature of the test: Induction of apoptosis in human HCT-116 cells assessed as increase in caspase 3/7 activity at 5 uM incubated for 48 hrs in presence of N-(4-(2-Hexylhydrazine-1-carbonyl)benzyl)acetamide. In kind it is functional, cell-based.
The subject of test [29] is Jurkat. Nature of the test: Induction of apoptosis in human Jurkat cells assessed as increase in caspase 3/7 activity at 5 uM incubated for 48 hrs in presence of N-(4-(2-Hexylhydrazine-1-carbonyl)benzyl)acetamide. In kind it is functional, cell-based.
Test [30] deals with THP-1. In words: Antiproliferative activity against human THP-1 cells assessed as inhibition of cell growth measured after 72 hrs in presence of N-(4-(2-Hexylhydrazine-1-carbonyl)benzyl)acetamide by MTS assay. The format is functional, cell-based. Conditions: THP-1, 72 h. For orientation: Tetrazolium assays rely on reduction of a dye to a coloured formazan, in cell work by metabolically active cells.

Test [31] has as its system A549. In words: Antiproliferative activity against human A549 cells assessed as inhibition of cell growth measured after 72 hrs in presence of N-(4-(2-Hexylhydrazine-1-carbonyl)benzyl)acetamide by MTS assay. The following applies: A549, 72 h. The format is functional, cell-based.
The subject of test [32] is HCT-116. Nature of the test: Induction of apoptosis in human HCT-116 cells assessed as necrotic cells at 10 uM measured after 48 hrs in presence of N-(4-(2-Hexylhydrazine-1-carbonyl)benzyl)acetamide by AnnexinV/FITC and PI staining based flow cytometry analysis (reference value: […]). In kind it is functional.
Test [33] deals with Jurkat. Nature of the test: Antiproliferative activity against human Jurkat cells assessed as inhibition of cell growth measured after 72 hrs in presence of N-(4-(2-Hexylhydrazine-1-carbonyl)benzyl)acetamide by MTS assay. The format is functional, cell-based.
Test [34] concerns HCT-116. Nature of the test: Induction of apoptosis in human HCT-116 cells assessed as early apoptotic cells at 10 uM measured after 48 hrs in presence of N-(4-(2-Hexylhydrazine-1-carbonyl)benzyl)acetamide by AnnexinV/FITC and PI staining based flow cytometry analysis (reference value: 5.39%). In kind it is functional.
Test [35] relates to HCT-116. In words: Antiproliferative activity against human HCT-116 cells assessed as inhibition of cell growth measured after 72 hrs in presence of N-(4-(2-Hexylhydrazine-1-carbonyl)benzyl)acetamide by MTS assay. In kind it is functional, cell-based. The following applies: HCT-116, 72 h.
Test [36] concerns HCT-116. Nature of the test: Induction of apoptosis in human HCT-116 cells assessed as late apoptotic cells at 10 uM measured after 48 hrs in presence of N-(4-(2-Hexylhydrazine-1-carbonyl)benzyl)acetamide by AnnexinV/FITC and PI staining based flow cytometry analysis (reference value: 1.96%). The format is functional.
Test [37] relates to HCT-116. In words: Induction of apoptosis in human HCT-116 cells assessed as viable cells at 10 uM measured after 48 hrs in presence of N-(4-(2-Hexylhydrazine-1-carbonyl)benzyl)acetamide by AnnexinV/FITC and PI staining based flow cytometry analysis (reference value: 91.3%). The format is functional. The following applies: read-out: Activity.
Test [38] concerns Jurkat. In words: Upregulation of Ac-HH3 level in human Jurkat cells at 3.7 to […] uM incubated for 6 hrs by Western blot analysis. The format is functional, cell-based. Conditions: dose 3.7-33.3 µM.

From ChEMBL document CHEMBL5584302, “Exploration of Hydrazide-Based HDAC8 PROTACs for the Treatment of Hematological Malignancies and Solid Tumors” (J Med Chem, 2024) come the findings set out here.

Each structure is given as a SMILES string. The source made the active and inactive calls. The rule behind the calls is not given here.

Protein cereblon/Histone deacetylase 8 (Homo sapiens), sequence (Q96SW2 whole entry, looked up): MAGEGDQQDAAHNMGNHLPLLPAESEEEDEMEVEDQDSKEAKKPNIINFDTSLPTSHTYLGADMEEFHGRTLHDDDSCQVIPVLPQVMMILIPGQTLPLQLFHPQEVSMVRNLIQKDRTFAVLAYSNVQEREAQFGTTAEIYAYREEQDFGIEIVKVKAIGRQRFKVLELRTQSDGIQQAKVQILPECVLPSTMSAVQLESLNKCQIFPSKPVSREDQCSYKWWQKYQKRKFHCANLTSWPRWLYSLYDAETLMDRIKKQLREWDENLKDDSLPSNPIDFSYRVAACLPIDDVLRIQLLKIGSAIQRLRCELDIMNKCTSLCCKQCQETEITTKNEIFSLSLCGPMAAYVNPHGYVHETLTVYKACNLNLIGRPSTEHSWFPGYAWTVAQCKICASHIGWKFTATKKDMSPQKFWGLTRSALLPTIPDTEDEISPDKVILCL
Protein cereblon/Histone deacetylase 8 (Homo sapiens), sequence (Q9BY41 whole entry, looked up): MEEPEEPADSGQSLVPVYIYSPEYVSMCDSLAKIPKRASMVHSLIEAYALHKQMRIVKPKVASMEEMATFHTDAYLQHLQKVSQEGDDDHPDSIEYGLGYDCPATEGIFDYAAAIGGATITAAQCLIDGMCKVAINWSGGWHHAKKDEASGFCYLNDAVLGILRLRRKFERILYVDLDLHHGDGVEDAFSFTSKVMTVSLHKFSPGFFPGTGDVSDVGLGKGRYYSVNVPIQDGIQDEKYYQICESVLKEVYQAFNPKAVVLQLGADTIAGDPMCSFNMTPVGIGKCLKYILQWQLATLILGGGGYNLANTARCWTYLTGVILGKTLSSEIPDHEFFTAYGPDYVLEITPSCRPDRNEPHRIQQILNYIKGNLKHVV

Consider `CCCCCCNNC(=O)c1ccc(CNC(=O)CN2CCC(c3ccc(NC(C)=O)cc3)CC2)cc1`, for which the result in [1] and in [2] was inactive. The result in [3] was Active. Besides, the Activity entry in test [4] and in test [5] was “Dose-Dependent Effect” throughout.

Consider `O=C(CCCCCCC(=O)Nc1ccccc1)NO`, for which the result in [6] was inactive. The result in test [7], in [8], in test [9], in test [10], in [11] and in test [12] was Active. In [13], the outcome was Active.

As to `CCCCCCNNC(=O)c1ccc(CNC(C)=O)cc1`, the Activity in test [14] turned out to be 19.6%; in [16], 3.33%; in test [23], 3.87%. In addition, the result in test [15] and in test [24] was Active. The result in test [6], in test [17], in [18], in test [20], in test [21] and in test [22] was inactive. The viability at 10 µM in test [19] was 73.2%.

On to `COc1ccc(Cn2ccc3ccc(C(=O)NO)cc32)cc1`, for which the result in test [25] and in test [26] was inactive.

As usually defined, the IC50 is the midpoint of a concentration-inhibition curve. `Nc1ccccc1NC(=O)c1ccc(CNC(=O)OCc2cccnc2)cc1` [ENTINOSTAT] returned an IC50 in test [27] of 2.3 µM.

In the case of `CC(C)(C)OC(=O)CN1CCC(c2ccc(NC3CCC(=O)NC3=O)cc2)CC1` (centres undefined), the result in test [28] and in test [29] was inactive. The IC50 in test [30], in test [31], in test [33] and in [35] was > 33.3 µM each time. Besides, the values for the Activity in test [32], in test [34] and in test [36] were 3.33%, 19.6% and 3.87%, respectively. Further, the viability at 10 µM in [37] was 73.2%.

Turning to `CCCCCCN(NC(=O)c1ccc(CNC(=O)CN2CCC(c3ccc(NC4CCC(=O)NC4=O)cc3)CC2)cc1)C(=O)OC(C)(C)C` (centres undefined), the outcome in test [38] was inactive.
